Results reported in ChEMBL document CHEMBL1129567, “Structure-based design of novel, urea-containing FKBP12 inhibitors” (J Med Chem, 1996).

molecular target: Peptidyl-prolyl cis-trans isomerase FKBP1A (Homo sapiens, UniProt P62942); experiment: Apparent inhibition constant of Wild-type human recombinant FK506 binding protein 12; details: read-out: Ki app
Method in brief: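 Wild-type human recombinant FKBP12 (E. coli-expressed, purified), 90 nM, chymotrypsin-coupled continuous spectrophotometric cis-trans isomerase assay with 100 µM cis succinyl-Ala-Leu-Pro-Phe-p-nitroanilide (stock in trifluoroethanol/240 mM LiCl) at 10 or 15 °C. Buffer: 50 mM HEPES pH 8.0, 100 mM NaCl, 100 µM 2-mercaptoethanol, 1% DMSO, 6 mg/mL chymotrypsin. Read for 5 min. Fit to competitive tight-binding equation corrected for uncatalyzed isomerization.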

Peptidyl-prolyl cis-trans isomerase FKBP1A, sequence (P62942 whole entry): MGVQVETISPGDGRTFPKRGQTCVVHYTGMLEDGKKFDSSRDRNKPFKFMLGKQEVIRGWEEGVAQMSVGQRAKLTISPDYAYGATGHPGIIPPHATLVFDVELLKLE

SMILES | Ki
COC(=O)[C@@H]1CCC[C@H]2CCN(Cc3ccccc3)C(=O)N21 | 67000 nM
CC1(CNC(=O)N2CCCC[C@H]2C(=O)OCc2ccccc2)CCCC1 | 570 nM
CC(C)(CO)CNC(=O)N1CCCC[C@H]1C(=O)OCc1ccccc1 | 8400 nM
CC1(CNC(=O)N2CCCC[C@H]2C(=O)OCc2ccccc2)CCCCC1 | 550 nM
CC(C)(C)CNC(=O)N1CCCC[C@H]1C(=O)OCc1ccccc1 | 790 nM
O=C(OCc1ccccc1)[C@@H]1CCC[C@H]2CCN(Cc3ccccc3)C(=O)N21 | 14000 nM
CCCN1CC[C@@H]2CCC[C@@H](C(=O)OCc3ccccc3)N2C1=O | 24000 nM
COc1cc(CCCOC(=O)[C@@H]2CCCCN2C(=O)NCC(C)(C)C)cc(OC)c1OC | 390 nM
O=C(OCc1ccccc1)[C@@H]1CCCCN1C(=O)NCc1ccccc1 | 6500 nM
C=C(C)CNC(=O)N1CCCC[C@H]1C(=O)OCc1ccccc1 | 7200 nM
CCCN1CC[C@@H]2CCC[C@@H](C(=O)OC)N2C1=O | 83000 nM

Molecules with a lower Ki, results first:

Ki | SMILES
220 nM | CC(C)(C)CNC(=O)N1CCCC[C@H]1C(=O)OCc1cccc(Oc2ccccc2)c1
350 nM | CC(C)(C)CNC(=O)N1CCCC[C@H]1C(=O)O[C@H](CCc1ccccc1)c1ccccc1
200 nM | CC1(CNC(=O)N2CCCC[C@H]2C(=O)OCc2cccc(Oc3ccccc3)c2)CCCCC1
120 nM | CC1(CNC(=O)N2CCCC[C@H]2C(=O)OCCCCc2ccccc2)CCCCC1
370 nM | COc1cccc(CCCOC(=O)[C@@H]2CCCCN2C(=O)NCC(C)(C)C)c1
150 nM | CC(C)(C)CNC(=O)N1CCCC[C@H]1C(=O)OCCCCc1ccccc1
